Test results published in ChEMBL document CHEMBL2380254, “Optimization of tocotrienols as antiproliferative and antimigratory leads” (Eur J Med Chem, 2013).

What was measured:
MDA-MB-231 [1] = test: Growth inhibition of human MDA-MB-231 cells assessed as cell growth at 10 uM after 48 hrs by sulforhodamine B assay; type: functional; conditions: MDA-MB-231, 48 h, read-out: Activity
In short: (§1)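 Single-dose NCI-60 screen: adherent cells in RPMI 1640 with 5% FBS were exposed to 10 µM for 48 h at 37 °C after a 24 h preincubation. They were fixed in situ with cold TCA (10% final), stained with 0.4% SRB in 1% acetic acid, solubilized in 10 mM Tris base, and read at 515 nm. Percent growth was taken relative to time-zero and control plates.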

SF-268 = test: Growth inhibition of human SF268 cells assessed as cell growth at 10 uM after 48 hrs by sulforhodamine B assay; type: functional; conditions: SF-268, 48 h, read-out: Activity; in short: as §1
MDA-MB-231 [2] = test: Antiproliferative activity against human MDA-MB-231 cells by MTT assay; type: functional, cell-based
In short: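 Cells plated at 8 × 10^3/well (MDA-MB-231) or 10^4/well (MCF7) in 96-well plates. Compounds fed in media with 5% FBS (MDA-MB-231) or 1% FBS (MCF7). MTT read-out of viable cells.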

NCI-H23 = test: Growth inhibition of human NCI-H23 cells assessed as cell growth at 10 uM after 48 hrs by sulforhodamine B assay; type: functional; conditions: NCI-H23, 48 h, read-out: Activity; in short: as §1
MCF-10A = test: Antiproliferative activity against human MCF10A cells by MTT assay; type: cell-based
In short: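 MCF10A kept in DMEM/F12 with 5% horse serum, hydrocortisone, cholera toxin, insulin and EGF, plated at 10 × 10^4 cells/well. Compounds from DMSO stock (final DMSO <0.1%, equal across groups) fed in serum-free media. Viable cell number by MTT; IC50 by non-linear regression.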

U-251 = test: Growth inhibition of human U251 cells assessed as cell growth at 10 uM after 48 hrs by sulforhodamine B assay; type: functional; conditions: U-251, 48 h, read-out: Activity
In short: (§2)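 Single-dose NCI-60 test at 10 µM. Cells were grown in RPMI 1640 with 5% FBS and 2 mM L-glutamine, preincubated 24 h, with T0 plates TCA-fixed. Exposure was 48 h at 37 °C, 5% CO2. Cells were fixed with cold TCA (final 10%, 4 °C, 60 min), stained with SRB and read at 515 nm. Percent growth was taken relative to T0 and untreated control; negative values denote cell kill.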

SK-MEL-5 = test: Growth inhibition of human SK-MEL-5 cells assessed as cell growth at 10 uM after 48 hrs by sulforhodamine B assay; type: functional; conditions: SK-MEL-5, 48 h, read-out: Activity; in short: as §1
M14 = test: Growth inhibition of human M14 cells assessed as cell growth at 10 uM after 48 hrs by sulforhodamine B assay; type: functional; conditions: M14, 48 h, read-out: Activity
In short: (§3)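 NCI-60 single-dose screen at 10 µM: cells in RPMI 1640 with 5% FBS, preincubated 24 h, then exposed 48 h at 37 °C. TCA fixation (16% final for suspension cells), SRB staining, absorbance 515 nm. Percent growth relative to time-zero and untreated control plates; negative values indicate cell kill.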

SK-MEL-28 = test: Growth inhibition of human SK-MEL-28 cells assessed as cell growth at 10 uM after 48 hrs by sulforhodamine B assay; type: functional; conditions: SK-MEL-28, 48 h, read-out: Activity; in short: as §1
TK-10 = test: Growth inhibition of human TK10 cells assessed as cell growth at 10 uM after 48 hrs by sulforhodamine B assay; type: functional; conditions: TK-10, 48 h, read-out: Activity; in short: as §2
KM12 = test: Growth inhibition of human KM12 cells assessed as cell growth at 10 uM after 48 hrs by sulforhodamine B assay; type: functional; conditions: KM12, 48 h, read-out: Activity; in short: as §3
RXF 393 [3] = test: Growth inhibition of human RXF393 cells assessed as cell growth at 10 uM after 48 hrs by sulforhodamine B assay; type: functional; conditions: RXF 393, 48 h, read-out: Activity; in short: as §1
K562 = test: Growth inhibition of human K562 cells after 48 hrs by sulforhodamine B assay; type: functional; conditions: K562, 48 h
In short: (§4)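 NCI-60 screen: cells in RPMI 1640 with 5% FBS and 2 mM glutamine, 5000–40,000 cells/well, preincubated 24 h. Five concentrations (10-fold dilutions; 100 to 0.001 µM) applied for 48 h at 37 °C. TCA fixation, SRB stain, absorbance at 515 nm. Time-zero plates included; GI50 where 100×(T−T0)/(C−T0)=50.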

RXF 393 [4] = test: Growth inhibition of human RXF393 cells after 48 hrs by sulforhodamine B assay; type: functional; conditions: RXF 393, 48 h
In short: (§5)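 NCI-60 panel cells grown in RPMI 1640 with 5% FBS and 2 mM L-glutamine, seeded at 5000–40,000 cells/well and preincubated 24 h. Five 10-fold dilutions (0.001–100 µM) from DMSO stocks were added for 48 h at 37 °C. Adherent cells were fixed with cold TCA (10% final) for 60 min at 4 °C, stained with 0.4% SRB, and read at 515 nm. GI50 was set where 100×(T−T0)/(C−T0)=50.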

MDA-MB-231 [5] = test: Growth inhibition of human MDA-MB-231 cells after 48 hrs by sulforhodamine B assay; type: functional; conditions: MDA-MB-231, 48 h; in short: as §5
COLO 205 = test: Growth inhibition of human COLO205 cells after 48 hrs by sulforhodamine B assay; type: functional; conditions: COLO 205, 48 h; in short: as §4
SF-295 = test: Growth inhibition of human SF295 cells after 48 hrs by sulforhodamine B assay; type: functional; conditions: SF-295, 48 h; in short: as §5
NCI-H322M = test: Growth inhibition of human NCI-H322M cells after 48 hrs by sulforhodamine B assay; type: functional; in short: as §5
HOP-62 = test: Growth inhibition of human HOP62 cells after 48 hrs by sulforhodamine B assay; type: functional; conditions: HOP-62, 48 h; in short: as §4
MDA-MB-468 = test: Growth inhibition of human MDA-MB-468 cells after 48 hrs by sulforhodamine B assay; type: functional; conditions: MDA-MB-468, 48 h; in short: as §5
MCF7 = test: Growth inhibition of human MCF7 cells after 48 hrs by sulforhodamine B assay; type: functional; conditions: MCF7, 48 h; in short: as §5
SK-MEL-2 = test: Growth inhibition of human SK-MEL-2 cells after 48 hrs by sulforhodamine B assay; type: functional; conditions: SK-MEL-2, 48 h; in short: as §5
NCI-H226 = test: Growth inhibition of human NCI-H226 cells after 48 hrs by sulforhodamine B assay; type: functional; conditions: NCI-H226, 48 h; in short: as §5

Row | Compound | growth at 10 µM (MDA-MB-231 [1]) | growth at 10 µM (SF-268) | IC50 (MDA-MB-231 [2]) | growth at 10 µM (NCI-H23) | IC50 (MCF-10A) | growth at 10 µM (U-251) | growth at 10 µM (SK-MEL-5) | growth at 10 µM (M14) | growth at 10 µM (SK-MEL-28) | growth at 10 µM (TK-10) | growth at 10 µM (KM12) | growth at 10 µM (RXF 393 [3]) | further results
1 | COc1ccc(CCN2COc3c(C)c(C)c4c(c3C2)CC[C@@](C)(CC/C=C(\C)CC/C=C(\C)CCC=C(C)C)O4)cc1OC | 96.1% | 94.8% | > 50000 nM | 102% | 700 nM | 88.4% | 107% | 101% | 93.6% | 105% | 96.4% | – | –
2 | CC(C)=CCC/C(C)=C/CC/C(C)=C/CC[C@]1(C)CCc2c3c(c(C)c(C)c2O1)OCN(CCCCCCCCCCO)C3 | 112% | 94.2% | 15700 nM | 90.9% | – | 78.7% | 95.6% | 101% | 98.2% | 99.4% | 89.1% | 83.1% | –
3 | CC(C)=CCC/C(C)=C/CC/C(C)=C/CC[C@]1(C)CCc2c3c(c(C)c(C)c2O1)OCN(CCc1ccc(O)cc1)C3 | 68.5% | 83.7% | > 5000 nM | 88.2% | 8500 nM | 81.8% | 115% | 97.6% | 76.6% | 106% | 65.6% | – | –
4 | CC(C)=CCC/C(C)=C/CC/C(C)=C/CC[C@]1(C)CCc2cc(O)c(C)c(C)c2O1 [GAMMA-TOCOTRIENOL] | 108% | 108% | 9400 nM | 92.8% | 4400 nM | 102% | 99.1% | 109% | 97.3% | 122% | 107% | 84.1% | –
5 | CC(C)=CCC/C(C)=C/CC/C(C)=C/CC[C@]1(C)CCc2c3c(c(C)c(C)c2O1)OCN(CCCCCCO)C3 | 9.83% | 26% | > 10000 nM | 47% | – | -75.2% | 95.2% | 26% | 63.1% | 97.9% | 7.87% | 22.4% | GI50 (K562): 2960 nM; GI50 (RXF 393 [4]): 2300 nM; GI50 (MDA-MB-231 [5]): 2750 nM; GI50 (COLO 205): 2830 nM; GI50 (SF-295): 2970 nM; GI50 (NCI-H322M): 2710 nM; GI50 (HOP-62): 2700 nM; GI50 (MDA-MB-468): 2610 nM; GI50 (MCF7): 2730 nM; GI50 (SK-MEL-2): 3270 nM; GI50 (NCI-H226): 2810 nM
6 | CC(C)=CCC/C(C)=C/CC/C(C)=C/CC[C@]1(C)CCc2c3c(cc(C)c2O1)OCN(CCCCCCCCCCCCO)C3 | 99.8% | 98.7% | > 50000 nM | 77.3% | – | 59.1% | 58.1% | 90.9% | 75.3% | 58.4% | 61.1% | 34.4% | –
7 | COc1ccc(CCNCc2c(O)c(C)c(C)c3c2CC[C@@](C)(CC/C=C(\C)CC/C=C(\C)CCC=C(C)C)O3)cc1OC | 78.6% | 98% | – | 84.9% | – | 83.7% | 108% | 90.4% | 92.6% | 106% | 60.1% | – | –
8 | CC(C)=CCC/C(C)=C/CC/C(C)=C/CC[C@]1(C)CCc2c3c(cc(C)c2O1)OCN(CCCCCCCCCCO)C3 | 119% | 97.7% | 12400 nM | 90.8% | – | 74% | 85.2% | 94.9% | 99.9% | 101% | 87.2% | 52.6% | –
9 | CC(C)=CCC/C(C)=C/CC/C(C)=C/CC[C@]1(C)CCc2c3c(c(C)c(C)c2O1)OCN(CCCCCCCCCCCCO)C3 | 119% | 116% | > 50000 nM | 104% | – | 90.3% | 92.8% | 113% | 110% | 108% | 90.4% | 92.5% | –
10 | CC(C)=CCC/C(C)=C/CC/C(C)=C/CC[C@]1(C)CCc2c(CNCCc3ccc(O)cc3)c(O)c(C)c(C)c2O1 | 89.5% | 96.9% | – | 91.5% | – | 93% | 111% | 102% | 93.4% | 113% | 89.6% | – | –
